Read-outs that look alike come from different tables or passages of the source.
What was measured:
intracellular Ca^2+ = experiment: Intracellular Ca2+ induction assay; format: cell-based, human; conditions: 2.5 μg/mL; Fluo-8 pre-treated HEK293T cells; fluorescence imaging; n = 3
Method in brief: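 HEK293T cells (2 × 10^4/well, poly-D-lysine plates) were cultured 24 h at 37°C, then loaded with 4 μM Fluo-8-AM in HBSS for 1 h at 37°C and switched to HBSS. After peptide addition, confocal high-content images were taken every second for 20 s. Cells above a fluorescence threshold set from pre-treatment cells were counted against untreated cells. The positive control was 5 μM ionomycin.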

E. coli ATCC35218 = conditions: previously determined values, ref Krämer et al.[35], cited from earlier work
P. aeruginosa ATCC27853 = conditions: MHII medium, previously determined values, ref Krämer et al.[35], cited from earlier work
M. smegmatis ATCC607 = conditions: MHII medium; previously determined values; ref Krämer et al.[35]; cited from earlier work
[1] = test system: S. aureus (MRSA) ATCC33592; conditions: MHII medium; previously determined values; ref Krämer et al.[35]; cited from earlier work
A. flavus ATCC9170 = conditions: MHII medium; previously determined values; ref Krämer et al.[35]; cited from earlier work
C. albicans FH2173 = conditions: MHII medium; previously determined values; ref Krämer et al.[35]; cited from earlier work
pea aphids = conditions: feeding assay; cited from earlier work

## FFGAIAKLAMK [Checacin 1^1−11]
Intracellular Ca^2+
  Induction of intracellular Ca^2+ levels: the only exceptions
E. coli ATCC35218
  MIC, E. coli ATCC35218, MHC medium (in brackets): >50 (>50) μM
  MIC, E. coli ATCC35218, MHII medium: >50 (>50) μM
P. aeruginosa ATCC27853
  MIC, P. aeruginosa ATCC27853: >50 µM
M. smegmatis ATCC607
  MIC, M. smegmatis ATCC607: >50 µM
[1]
  MIC, S. aureus (MRSA) ATCC33592: >50 µM
A. flavus ATCC9170
  MIC, A. flavus ATCC9170: >50 µM
C. albicans FH2173
  MIC, C. albicans FH2173: >50 µM

## FFGAIAKLAMKFLPAIYKQIQ [Checacin 1^1−21]
E. coli ATCC35218
  MIC, E. coli ATCC35218, MHC medium (in brackets): >50 (>50) μM
  MIC, E. coli ATCC35218, MHII medium: >50 (>50) μM
P. aeruginosa ATCC27853
  MIC, P. aeruginosa ATCC27853: >50 µM
M. smegmatis ATCC607
  MIC, M. smegmatis ATCC607: >50 µM
[1]
  MIC, S. aureus (MRSA) ATCC33592: 12.5 µM
A. flavus ATCC9170
  MIC, A. flavus ATCC9170: >50 µM
C. albicans FH2173
  MIC, C. albicans FH2173: >50 µM

## FFGAIAKLAMKFLPAIYKQIQKKRK-Amidation [Checacin 1]
E. coli ATCC35218
  MIC, E. coli ATCC35218, MHC medium (in brackets): 1.6 µM
P. aeruginosa ATCC27853
  MIC, P. aeruginosa ATCC27853: 12.5 µM
P. aeruginosa ATCC27853; listed as checacin 1
  MIC, P. aeruginosa ATCC27853: inhibited to various degrees
M. smegmatis ATCC607
  MIC, M. smegmatis ATCC607: 25 µM
[1]
  MIC, S. aureus (MRSA) ATCC33592: 1.56 µM
A. flavus ATCC9170
  MIC, A. flavus ATCC9170: 50 µM
C. albicans FH2173
  MIC, C. albicans FH2173: 6.25 µM
Pea aphids
  Insecticidal activity in aphid feeding assays: insecticidal activity in aphid feeding assays, but only after 72 h

## FLPAIYKQIQKKRK-Amidation [Checacin 1^12−25]
Intracellular Ca^2+
  Induction of intracellular Ca^2+ levels: the only exceptions
E. coli ATCC35218
  MIC, E. coli ATCC35218, MHC medium (in brackets): >50 (>50) μM
  MIC, E. coli ATCC35218, MHII medium: >50 (>50) μM
P. aeruginosa ATCC27853
  MIC, P. aeruginosa ATCC27853: >50 µM
M. smegmatis ATCC607
  MIC, M. smegmatis ATCC607: >50 µM
[1]
  MIC, S. aureus (MRSA) ATCC33592: >50 µM
A. flavus ATCC9170
  MIC, A. flavus ATCC9170: >50 µM
C. albicans FH2173
  MIC, C. albicans FH2173: >50 µM
